Experimental data taken from ChEMBL document CHEMBL5108087, “Synthesis and biological evaluation of paeoveitol D derivatives as new melatonin receptor agonists with antidepressant activities” (RSC Med Chem, 2022).
Active and inactive are the calls of the source. The rule behind the calls is not given here.

What was measured:
Mus musculus [1] = experiment: Antidepressant activity in Kunming mouse assessed as decrease in immobility time at 40 mg/kg, po and measured after 14 days by forced swim test relative to control; assay type: functional; set-up: scale not given: the % may be the effect or the level left; settings: time 14 day
Outline: (§1)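 Male Kunming mice, 15–18 g, given the test compound orally for 14 days. Forced swim then done in a cylinder 25 cm high and 15 cm in diameter, water 10 cm deep at 25 ± 1 °C. Swim lasted 6 min and immobility over the final 4 min was video-scored against the vehicle group.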

Mus musculus [2] = experiment: Antidepressant activity in Kunming mouse assessed as decrease in immobility time at 160 mg/kg, po and measured after 14 days by forced swim test relative to control; assay type: functional; set-up: scale not given: the % may be the effect or the level left; settings: time 14 day; outline: as §1
[3] = molecular target: T1, Melatonin receptor type 1A (Homo sapiens, UniProt P48039); experiment: (§2) Agonist activity at human MT1 receptor transfected in HEK293T cells co-transfected with tet-inducible luciferase reporter plasmid, pCDNA3.1(+)-CMV-betaArrestin2-tev plasmid and TANGO plasmid assessed as tango arrestin recruitment incubated for 24 hrs by TANGO-GPCR assay based luminescence plate reader analysis; assay type: functional, cell-based
T1 sequence (P48039 whole entry, the tested form may be a part): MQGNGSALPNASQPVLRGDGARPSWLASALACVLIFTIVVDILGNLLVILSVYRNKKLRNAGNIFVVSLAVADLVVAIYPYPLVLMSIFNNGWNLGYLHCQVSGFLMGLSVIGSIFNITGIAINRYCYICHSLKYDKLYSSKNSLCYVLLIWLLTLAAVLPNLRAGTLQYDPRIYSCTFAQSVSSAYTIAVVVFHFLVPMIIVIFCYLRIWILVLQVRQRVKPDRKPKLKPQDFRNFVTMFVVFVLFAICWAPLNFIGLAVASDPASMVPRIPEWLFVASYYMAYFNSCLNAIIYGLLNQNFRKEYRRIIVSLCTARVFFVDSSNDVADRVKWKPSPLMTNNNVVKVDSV

Mus musculus [4] = experiment: Antidepressant activity in kunming mouse assessed as increase in dopamine level in hypothalamus at 160 mg/kg, po measured after 14 days by HPLC-ECD analysis; assay type: functional, organism-based; settings: time 14.0 day
Outline: (§3)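 Male Kunming mice dosed orally with vehicle or 160 mg kg−1 for 14 days, then killed by cervical dislocation. Brain regions dissected on ice, homogenized in 0.2 M perchloric acid with 0.1 mM EDTA and spun at 4 °C for 20 min. Supernatant analysed by HPLC-ECD at +0.50 V, mobile phase pH 3.0. Amounts given in ng g−1 as mean ± SEM, n = 12.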

Mus musculus [5] = experiment: Antidepressant activity in kunming mouse assessed as increase in 5-HT level in hippocampus at 160 mg/kg, po measured after 14 days by HPLC-ECD analysis; assay type: functional, organism-based; settings: time 14.0 day; outline: as §3
Mus musculus [6] = experiment: Antidepressant activity in kunming mouse assessed as increase in 5-HT level in thalamus at 160 mg/kg, po measured after 14 days by HPLC-ECD analysis; assay type: functional, organism-based; settings: time 14.0 day; outline: as §3
Mus musculus [7] = experiment: Antidepressant activity in kunming mouse assessed as increase in dopamine level in hippocampus at 160 mg/kg, po measured after 14 days by HPLC-ECD analysis; assay type: functional, organism-based; settings: time 14.0 day; outline: as §3
[8] = molecular target: T1, Melatonin receptor type 1A; experiment: as §2, with “recruitment by measuring maximum activity” for “recruitment”, “analysis relative to 2-phenylmelatonin” for “analysis”; assay type: functional, cell-based; settings: filed as agonist
Outline: (§4)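 Tango arrestin recruitment: 293T cells transiently transfected with a tet-inducible luciferase reporter, CMV-βArrestin2-TEV and TANGO receptor plasmids. On day 2, replated at 20 000 cells per well on poly-L-lysine. Drug added on day 3. On day 4, luciferase reagent added for 20 min and luminescence counted. Curves fitted; data given as mean ± SD.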

Mus musculus [9] = experiment: Antidepressant activity in kunming mouse assessed as increase in dopamine level in thalamus at 160 mg/kg, po measured after 14 days by HPLC-ECD analysis; assay type: functional, organism-based; settings: time 14.0 day; outline: as §3
[10] = molecular target: T1, Melatonin receptor type 1A; experiment: as §2, with “recruitment by measuring maximum activity” for “recruitment”, “analysis relative to agomelatine” for “analysis”; assay type: functional, cell-based; settings: filed as agonist; outline: as §4
Mus musculus [11] = experiment: Antidepressant activity in Kunming mouse assessed as decrease in immobility time at 80 mg/kg, po and measured after 14 days by forced swim test relative to control; assay type: functional; set-up: scale not given: the % may be the effect or the level left; settings: time 14 day; outline: as §1
[12] = AUC (0 to 24 hrs) in Kunming mouse at 80 mg/kg, po administered as single dose and measured upto 24 hrs; assay type: ADME, organism-based; set-up: time < 24 hrs, dose 80 mg/kg, route po; settings: in vivo
Mus musculus [13] = experiment: Antidepressant activity in kunming mouse assessed as increase in dopamine level in frontal cortex at 160 mg/kg, po measured after 14 days by HPLC-ECD analysis; assay type: functional, organism-based; settings: time 14.0 day; outline: as §3
[14] = Subacute toxicity in Kunming mouse assessed as effect on heart structure at 240 mg/kg, po administered for 14 days; assay type: organism-based; settings: in vivo, 336 h, time 14 day
Outline: (§5)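 Subacute oral study following OECD 425. Animals randomised into two groups of six. Vehicle control received 0.5% CMC-Na orally for 14 consecutive days; the treated group received 240 mg kg−1 body weight orally for 14 consecutive days.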

Mus musculus [15] = experiment: Antidepressant activity in kunming mouse assessed as increase in 5-HT level in hypothalamus at 160 mg/kg, po measured after 14 days by HPLC-ECD analysis; assay type: functional, organism-based; settings: time 14.0 day; outline: as §3
[16] = Tmax in Kunming mouse at 80 mg/kg, po administered as single dose and measured upto 24 hrs; assay type: ADME, organism-based; settings: in vivo
Mus musculus [17] = experiment: Antidepressant activity in kunming mouse assessed as decrease in 5-HIAA level in hypothalamus at 160 mg/kg, po measured after 14 days by HPLC-ECD analysis; assay type: functional, organism-based; settings: time 14.0 day; outline: as §3
Mus musculus [18] = experiment: Antidepressant activity in kunming mouse assessed as decrease in DOPAC level in thalamus at 160 mg/kg, po measured after 14 days by HPLC-ECD analysis; assay type: functional, organism-based; settings: time 14.0 day; outline: as §3
Mus musculus [19] = experiment: Antidepressant activity in kunming mouse assessed as decrease in 5-HIAA level in thalamus at 160 mg/kg, po measured after 14 days by HPLC-ECD analysis; assay type: functional, organism-based; settings: time 14.0 day; outline: as §3
Mus musculus [20] = experiment: Antidepressant activity in kunming mouse assessed as decrease in DOPAC level in striatum at 160 mg/kg, po measured after 14 days by HPLC-ECD analysis; assay type: functional, organism-based; settings: time 14.0 day; outline: as §3
Mus musculus [21] = experiment: Antidepressant activity in Kunming mouse assessed as decrease in immobility time at 10 to 160 mg/kg, po administered two times at 1 hrs and 24 hrs and measured at last 4 mins of 6 mins test by forced swim test; assay type: functional, organism-based; settings: dose 10-160 mg/kg, time 1444.0 min
Outline: (§6)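 Male Kunming mice, 15–18 g, housed six per cage at 22 ± 1 °C on a 12 h light/dark cycle. Oral dosing 24 h and 1 h before the test. Each mouse placed in a cylinder (25 cm high, 15 cm diameter) holding 10 cm of water at 25 ± 1 °C and made to swim 6 min; immobility over the last 4 min scored by video tracking.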

Mus musculus [22] = experiment: Antidepressant activity in Kunming mouse assessed as decrease in immobility time at 160 mg/kg, po administered two times at 1 hrs and 24 hrs and measured at last 4 mins of 6 mins test by forced swim test relative to fluoxetine; assay type: functional; set-up: scale not given: the % may be the effect or the level left; settings: time 1444 min, 24.07 h; outline: as §6
[23] = Subacute toxicity in Kunming mouse assessed as animal death at 240 mg/kg, po administered for 14 days; assay type: organism-based; settings: in vivo, 336 h, time 14 day; outline: as §5

COc1cc2c(CN3CCN(C)CC3)coc2cc1C
Activity (Mus musculus [1]): 26% | Activity (Mus musculus [2]): 28% | EC50 [3]: 21 µM | Activity (Mus musculus [4]): Active | Activity (Mus musculus [5]): Active | Activity (Mus musculus [6]): Active | Activity (Mus musculus [7]): Active | Emax [8]: 46% | Activity (Mus musculus [9]): Active | Emax [10]: 57% | Activity (Mus musculus [11]): 26% | AUC [12]: 5400 ng·h/mL | Activity (Mus musculus [13]): Active | Activity [14]: Non-Toxic | Activity (Mus musculus [15]): Active | Tmax [16]: 4.98 min | Activity (Mus musculus [17]): Active | Activity (Mus musculus [18]): Active | Activity (Mus musculus [19]): Active | Activity (Mus musculus [20]): Active | Activity (Mus musculus [21]): Active | Activity (Mus musculus [22]): 29% | Activity [23]: Non-Toxic
